The record followed here is ChEMBL document CHEMBL4265978, “In search of constrained FTY720 and phytosphingosine analogs as dual acting anticancer agents targeting metabolic and epigenetic pathways” (Eur J Med Chem, 2018).

Test [1] relates to FL5.12. Nature of the test: Downregulation of CD98 expression in mouse FL5.12 cells at 2.5 uM after 3 hrs by DAPI staining-based FACS analysis relative to control. The test is classed as functional. Summed up: (§1)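 FL5.12 cells plated at 225-250,000/mL and treated 3 h. 150-200,000 cells stained in triplicate on ice for 30 min with PE-anti-mouse CD98, with PE rat IgG2a κ as isotype control. Read by flow cytometry, gated on viable cells (DAPI exclusion or scatter). Loss given as mean of at least 2 biological replicates.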

In test [2] the target is Histone deacetylase 1 (Homo sapiens) (UniProt Q13547). The experiment in a line: Inhibition of human recombinant HDAC1 at 20 uM after 15 to 30 mins by COLOR DE LYS-based colorimetric method. Summed up: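 Recombinant HDAC1 or HeLa extract incubated with acetylated lysine substrate at 37°C for 15-30 min. Developer then added: 10-15 min at 37°C with absorbance at 405 nm (colorimetric kit), or 15 min at RT with fluorescence at ex 355/em 460 nm, corrected using ± trichostatin A.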
Chain of Histone deacetylase 1 (Homo sapiens) (Q13547 whole entry): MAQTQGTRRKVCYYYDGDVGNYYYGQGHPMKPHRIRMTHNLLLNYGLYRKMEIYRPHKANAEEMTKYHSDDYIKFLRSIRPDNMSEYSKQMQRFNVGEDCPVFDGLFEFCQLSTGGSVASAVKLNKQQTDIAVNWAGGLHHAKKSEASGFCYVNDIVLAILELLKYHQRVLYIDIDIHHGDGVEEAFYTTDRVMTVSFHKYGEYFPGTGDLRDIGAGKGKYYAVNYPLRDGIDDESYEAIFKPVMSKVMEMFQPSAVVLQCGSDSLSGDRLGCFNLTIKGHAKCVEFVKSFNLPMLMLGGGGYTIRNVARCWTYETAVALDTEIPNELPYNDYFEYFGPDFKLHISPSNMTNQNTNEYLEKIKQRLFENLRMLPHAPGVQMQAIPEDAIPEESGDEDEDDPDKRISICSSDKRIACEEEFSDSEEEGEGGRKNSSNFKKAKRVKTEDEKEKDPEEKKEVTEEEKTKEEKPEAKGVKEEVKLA

Test [3] deals with FL5.12. The experiment in a line: Cytotoxicity against mouse FL5.12 cells assessed as vacuole formation at 2.5 uM after 3 hrs by […]. It counts as functional, cell-based. Summed up: (§2)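 FL5.12 cells treated at 200,000/mL for 3 h, then imaged at 100× by brightfield/DIC. At least 5 images per condition, at least 2 biological replicates. Two researchers scored each replicate independently: 0 no vacuoles, + some cells, ++ most cells with at least 1 vacuole, +++ all cells heavily vacuolated.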

The test system of test [4] is FL5.12. The experiment in a line: Downregulation of CD98 expression in mouse FL5.12 cells at 10 uM after 3 hrs by DAPI staining-based FACS analysis relative to control. The test is classed as functional. Summed up: as §1
For orientation: In flow cytometry, cells or beads pass a laser one at a time.

Test [5] relates to FL5.12. The experiment in a line: Cytotoxicity against mouse FL5.12 cells assessed as vacuole formation at 10 uM after 3 hrs by […]. The test is classed as functional, cell-based. In short, it runs like this:
as §2

Test [6] relates to FL5.12. The experiment in a line: Cytotoxicity against mouse FL5.12 cells after 48 hrs by DAPI or propidium iodide staining-based flow cytometric analysis. The test is classed as functional, cell-based. The note with it: FL5.12, 48 h. In short, it runs like this: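 FL5.12 (murine hematopoietic, IL-3-dependent) cells treated at 25,000/mL; viability read at 48 h by DAPI or propidium iodide dye exclusion on flow cytometry. IC50 fitted, reported with 95% confidence interval.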

The target of test [7] is T1, Histone deacetylase (Mus musculus) (UniProt Q8VH37+Q9Z2V6+Q9Z2V5+O09106+Q8C2B3+P70288+O88895+Q91WA3+Q99N13+Q6NZM9+Q6P3E7). The experiment in a line: Inhibition of HDAC in MEF assessed as increase in histone H4K8 acetylation at 5 uM after 6 hrs by Western blot analysis. It counts as cell-based. In short, it runs like this:
(§3)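 Histones acid-extracted in 0.2 N HCl overnight at 4°C; protein measured by BCA. Samples run on 4-12% gels and transferred to nitrocellulose, blocked in 5% BSA. Probed overnight at 4°C for acetyl-H3K9, H3K18, H4K5, H4K8 and total H3/H4, then with IRDye secondaries; infrared imaging.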
For orientation: Immunoblotting shows a protein as a band on a membrane.

Test [8] addresses T1, Histone deacetylase (Mus musculus). The experiment in a line: Inhibition of HDAC in MEF assessed as increase in histone H4 acetylation at 5 uM after 6 hrs by Western blot analysis. It counts as cell-based. In short, it runs like this: as §3
The target is the same in test [9]. The experiment in a line: Inhibition of HDAC in MEF assessed as increase in histone H4 acetylation at 10 uM after 6 hrs by Western blot analysis. It counts as cell-based. Summed up: as §3
Test [10] has the same target. The experiment in a line: Inhibition of HDAC in MEF assessed as increase in histone H3 acetylation at 5 uM after 6 hrs by Western blot analysis. It counts as cell-based. Summed up:
as §3

For test [11] the target is unchanged. The experiment in a line: Inhibition of HDAC in MEF assessed as increase in histone H3K18 acetylation at 6.1 uM after 24 hrs by Western blot analysis. It counts as cell-based. Summed up:
as §3

The target is the same in test [12]. Nature of the test: Inhibition of HDAC in MEF assessed as increase in histone H3 acetylation at 10 to 20 uM after 6 hrs by Western blot analysis. It counts as cell-based. In short, it runs like this:
as §3

The target is the same in test [13]. Nature of the test: Inhibition of HDAC in MEF assessed as increase in histone H4K5 acetylation at 10 uM after 6 hrs by Western blot analysis. It counts as cell-based. In short, it runs like this:
as §3

Test [14] has the same target. The experiment in a line: Inhibition of HDAC in MEF assessed as increase in histone H3 acetylation at 6.1 uM after 24 hrs by Western blot analysis. The test is classed as cell-based. In short, it runs like this: as §3
For test [15] the target is unchanged. The experiment in a line: Inhibition of HDAC in MEF assessed as increase in histone H3K18 acetylation at 5 uM after 6 hrs by Western blot analysis. The test is classed as cell-based. In short, it runs like this: as §3
Test [16] shares this target. Nature of the test: Inhibition of HDAC in MEF assessed as increase in histone H3K9 acetylation at 5 uM after 6 hrs by Western blot analysis. The test is classed as cell-based. Summed up:
as §3

Test [17] has the same target. The experiment in a line: Inhibition of HDAC in mouse FL5.12 cells assessed as increase in histone H3 acetylation at 10 uM after 6 hrs by Western blot analysis. It counts as cell-based. In short, it runs like this:
as §3

For test [18] the target is unchanged. Nature of the test: Inhibition of HDAC in MEF assessed as increase in histone H4K5 acetylation at 5 uM after 6 hrs by Western blot analysis. It counts as cell-based. Summed up:
as §3

Test [19] has the same target. The experiment in a line: Inhibition of HDAC in MEF assessed as increase in histone H3K9 acetylation at 6.1 uM after 24 hrs by Western blot analysis. It counts as cell-based. Summed up:
as §3

For test [20], the target named is Histone deacetylase (Homo sapiens) (UniProt Q13547+O15379+Q9UBN7+Q92769+Q9UQL6+Q8WUI4+Q9BY41+Q96DB2+P56524+Q9UKV0+Q969S8). The experiment in a line: Inhibition of HDAC (unknown origin) at 5 uM. It counts as protein assay.

Active and inactive are the calls of the source. The calls are words filed in the database; no cut-off is given here.

For orientation: inhibition means the share of the control response that was lost under treatment. As usually defined, the IC50 is the midpoint of a concentration-inhibition curve. Higher therefore signals lower potency. With `CCCCCCCCc1ccc(C(=O)C[C@H]2C[C@H](CO)CN2)cc1.Cl`, the Activity turned out to be 44% with FL5.12 [1] and 60% in the test with FL5.12 [4]. The inhibition entry in [2] was “inactive”. The outcome in the test on FL5.12 [3] and with FL5.12 [5] was Active. Besides, half-maximal inhibition in the test with FL5.12 [6] (IC50) was put at 2 µM.

On to `CCCCCCCCc1ccc(CCC(N)(CO)COP(=O)(O)O)cc1` (stereo not given), for which the inhibition result in test [7], in test [8], in test [9], in test [10], in [11] and in test [12] was “inactive” each time. For the same molecule, the inhibition result in [13], in [14], in [15], in test [16], in [17] and in test [18] was “inactive” each time. Besides, the inhibition result in test [19] was “inactive”. This molecule had an inhibition in test [20] of 60 to 75%.
